This is an account of results in ChEMBL document CHEMBL1155250, “Novel 1-aminoethyl-3-arylsulfonyl-1H-pyrrolo[2,3-b]pyridines are potent 5-HT(6) agonists” (Bioorg Med Chem, 2009).

For one experiment, the target named is D(3) dopamine receptor (Homo sapiens, UniProt P35462). Nature of the experiment: Displacement of [3H]spiperone from human cloned dopamine D3 receptor expressed in CHO-K1 cells. The class given is cell-based. In short, it runs like this: (§1)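 Binding selectivity used stably expressed human receptors, 5-HT in CHO cells and dopamine in CHO-K1. Radioligands: [125I]DOI for 5-HT2A (agonist radioligand), [3H]-5-HT for 5-HT2C, [3H]LSD for 5-HT7, [3H]spiperone for D2, D3 and D4. Values are IC50 in nM.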
A general note: Displacement assays read how much labelled ligand stays bound in the presence of the test substance.

Experiment [1] concerns the target 5-hydroxytryptamine receptor 7 (Homo sapiens, UniProt P34969). The experiment is described as follows: Displacement of [3H]LSD from human cloned 5HT7 receptor expressed in CHO cells. The experiment is classed as cell-based. In short, it runs like this:
as §1

The target of experiment [2] is T1, 5-hydroxytryptamine receptor 6 (Homo sapiens, UniProt P50406). The experiment is described as follows: Agonist activity at human cloned 5HT6 receptor expressed in HeLa cells assessed as induction of adenylyl cyclase activity by RIA relative to serotonin. The experiment is classed as functional, cell-based. In short, it runs like this:
(§2)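 Transfected HeLa cells expressing human 5-HT6 were washed with Krebs buffer and preincubated 5 min at 37 °C in Krebs with 500 µM IBMX. They were then stimulated 10 min at 37 °C with compound over 0.1–10000 nM. Agonist potency came from concentration–response curves, and percent efficacy was taken relative to a serotonin maximal response.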

Experiment [3] has as its system Rattus norvegicus. The experiment is described as follows: Inhibition of schedule-induced polydipsia in po dosed Sprague-Dawley rat assessed as reduction of adjunctive drinking behavior. The class given is functional. The gist of the method: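 In the schedule-induced polydipsia model, rats were dosed orally at 30, 56 and 100 mg/kg against a vehicle group. Adjunctive drinking was measured, an ED50 was derived, and comparison with vehicle used P < 0.05.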

For experiment [4], the target named is T2, 5-hydroxytryptamine receptor 2C (Homo sapiens, UniProt P28335).
T2 sequence (P28335 whole entry): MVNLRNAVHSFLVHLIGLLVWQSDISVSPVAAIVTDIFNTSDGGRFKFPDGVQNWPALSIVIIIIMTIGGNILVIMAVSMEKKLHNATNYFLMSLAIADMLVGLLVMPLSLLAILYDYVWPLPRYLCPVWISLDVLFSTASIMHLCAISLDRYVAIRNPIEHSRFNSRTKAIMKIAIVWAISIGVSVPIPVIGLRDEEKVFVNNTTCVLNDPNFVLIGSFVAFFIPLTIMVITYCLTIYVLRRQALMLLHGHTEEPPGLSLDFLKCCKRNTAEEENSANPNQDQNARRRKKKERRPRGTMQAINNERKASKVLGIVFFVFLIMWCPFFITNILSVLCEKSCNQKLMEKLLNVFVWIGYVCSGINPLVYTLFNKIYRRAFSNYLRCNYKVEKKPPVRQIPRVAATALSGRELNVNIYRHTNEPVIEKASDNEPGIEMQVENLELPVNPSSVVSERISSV
Nature of the experiment: Displacement of [3H]5-HT from human cloned 5HT2C receptor expressed in CHO cells. The class given is cell-based. In short, it runs like this: as §1

In a further experiment the target is T3, D(4) dopamine receptor (Homo sapiens, UniProt P21917).
T3 sequence (P21917 whole entry): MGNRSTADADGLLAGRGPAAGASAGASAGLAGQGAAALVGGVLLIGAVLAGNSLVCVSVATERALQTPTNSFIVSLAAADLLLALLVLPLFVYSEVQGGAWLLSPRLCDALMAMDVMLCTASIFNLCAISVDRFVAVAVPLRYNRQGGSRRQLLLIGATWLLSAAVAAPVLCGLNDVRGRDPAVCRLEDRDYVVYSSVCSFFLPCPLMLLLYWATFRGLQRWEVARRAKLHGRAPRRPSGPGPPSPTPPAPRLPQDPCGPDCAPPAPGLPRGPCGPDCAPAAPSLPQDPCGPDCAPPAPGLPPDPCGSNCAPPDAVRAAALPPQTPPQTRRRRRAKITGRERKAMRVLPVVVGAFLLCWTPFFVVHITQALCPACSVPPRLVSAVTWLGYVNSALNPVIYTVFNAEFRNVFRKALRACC
The experiment is described as follows: Displacement of [3H]spiperone from human cloned dopamine D4 receptor expressed in CHO-K1 cells. The experiment is classed as cell-based. In short, it runs like this: as §1

Experiment [5] concerns the target 5-hydroxytryptamine receptor 1B (Homo sapiens) (UniProt P28222). The experiment is described as follows: Displacement of [3H]5-HT from human cloned 5HT1B receptor expressed in CHO cells at 1 uM. The class given is cell-based. In short, it runs like this:
(§3)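 Human 5-HT1B, 5-HT1D and 5-HT1F receptors were stably expressed in CHO cells and labelled with [3H]-5-HT. Results are given as percent inhibition at a single 1 µM concentration.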

The target in experiment [6] is 5-hydroxytryptamine receptor 1D (Homo sapiens) (UniProt P28221). The experiment is described as follows: Displacement of [3H]5-HT from human cloned 5HT1D receptor expressed in CHO cells at 1 uM. The class given is cell-based. In short, it runs like this: as §3
Experiment [7] deals with 5-hydroxytryptamine receptor 2A (Homo sapiens, UniProt P28223). The experiment is described as follows: Displacement of [125I]DOI from human cloned 5HT2A receptor expressed in CHO cells. The class given is cell-based. The gist of the method:
as §1

For experiment [8], the target named is T4, 5-hydroxytryptamine receptor 1F (Homo sapiens) (UniProt P30939).
T4 sequence (whole entry): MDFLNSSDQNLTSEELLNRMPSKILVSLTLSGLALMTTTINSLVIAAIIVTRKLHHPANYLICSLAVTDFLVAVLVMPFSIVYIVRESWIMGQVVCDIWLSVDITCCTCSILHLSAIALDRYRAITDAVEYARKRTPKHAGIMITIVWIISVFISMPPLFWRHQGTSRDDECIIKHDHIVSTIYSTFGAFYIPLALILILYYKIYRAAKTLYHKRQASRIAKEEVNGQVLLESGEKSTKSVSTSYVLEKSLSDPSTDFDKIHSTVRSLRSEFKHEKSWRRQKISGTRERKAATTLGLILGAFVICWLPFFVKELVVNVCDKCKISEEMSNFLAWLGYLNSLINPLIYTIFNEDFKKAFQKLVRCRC
Nature of the experiment: Displacement of [3H]5-HT from human cloned 5HT1F receptor expressed in CHO cells at 1 uM. The experiment is classed as cell-based. In short, it runs like this:
as §3

For experiment [9], the system named is Rattus norvegicus. Nature of the experiment: Increase in extracellular glutamate level in Sprague-Dawley rat frontal cortex at 30 mg/kg, sc. The class given is functional, organism-based. Set-up: dose 30 mg/kg. The gist of the method:
(§4)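 Rats received a single acute subcutaneous dose of 30 mg/kg. Extracellular GABA and glutamate in frontal cortex were followed over time from about −100 to 350 min around dosing and compared with vehicle-treated animals, with significance set at P < 0.05.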

For the next experiment, the target named is D(2) dopamine receptor (Homo sapiens, UniProt P14416). Nature of the experiment: Displacement of [3H]spiperone from human cloned dopamine D2 receptor expressed in CHO-K1 cells. The experiment is classed as cell-based. The gist of the method:
as §1

Experiment [10] has as its system Rattus norvegicus. Nature of the experiment: Increase in extracellular GABA level in Sprague-Dawley rat frontal cortex at 30 mg/kg, sc. The class given is functional, organism-based. Set-up: dose 30 mg/kg. The gist of the method:
as §4

For experiment [11], the species on record is Homo sapiens. The experiment is described as follows: Selectivity ratio of IC50 for human cloned dopamine D4 receptor to human cloned 5HT6 receptor.
For experiment [12], the species on record is Homo sapiens. The experiment is described as follows: Selectivity ratio of IC50 for human cloned 5HT1F receptor to human cloned 5HT6 receptor.
The target in experiment [13] is T1, 5-hydroxytryptamine receptor 6. The experiment is described as follows: Agonist activity at human cloned 5HT6 receptor expressed in HeLa cells assessed as induction of adenylyl cyclase activity by RIA. The experiment is classed as functional, cell-based. In short, it runs like this:
as §2

Experiment [14] is filed under the species Homo sapiens. Nature of the experiment: Selectivity ratio of IC50 for human cloned 5HT1D receptor to human cloned 5HT6 receptor.
The species entered for experiment [15] is Homo sapiens. The experiment is described as follows: Selectivity ratio of IC50 for human cloned dopamine D3 receptor to human cloned 5HT6 receptor.
Experiment [16] concerns the target T1, 5-hydroxytryptamine receptor 6. The experiment is described as follows: Displacement of [3H]LSD from human cloned 5HT6 receptor expressed in HeLa cells. The class given is cell-based. The gist of the method:
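Radioligand binding used human 5-HT6 receptor stably expressed in HeLa cells with [3H]LSD as the radioligand. Affinity is reported as Ki.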

Experiment [17] is filed under the species Homo sapiens. Nature of the experiment: Selectivity ratio of IC50 for human cloned 5HT2A receptor to human cloned 5HT6 receptor.
For experiment [18], the species on record is Homo sapiens. Nature of the experiment: Selectivity ratio of IC50 for human cloned 5HT1B receptor to human cloned 5HT6 receptor.
Experiment [19] is filed under the species Homo sapiens. The experiment is described as follows: Selectivity ratio of IC50 for human cloned dopamine D2 receptor to human cloned 5HT6 receptor.
The species named for experiment [20] is Homo sapiens. Nature of the experiment: Selectivity ratio of IC50 for human cloned 5HT2C receptor to human cloned 5HT6 receptor.
The species entered for experiment [21] is Homo sapiens. Nature of the experiment: Selectivity ratio of IC50 for human cloned 5HT7 receptor to human cloned 5HT6 receptor.

Active and inactive are the calls of the source. The rule behind the calls is not given here.

T1 sequence (P50406 whole entry): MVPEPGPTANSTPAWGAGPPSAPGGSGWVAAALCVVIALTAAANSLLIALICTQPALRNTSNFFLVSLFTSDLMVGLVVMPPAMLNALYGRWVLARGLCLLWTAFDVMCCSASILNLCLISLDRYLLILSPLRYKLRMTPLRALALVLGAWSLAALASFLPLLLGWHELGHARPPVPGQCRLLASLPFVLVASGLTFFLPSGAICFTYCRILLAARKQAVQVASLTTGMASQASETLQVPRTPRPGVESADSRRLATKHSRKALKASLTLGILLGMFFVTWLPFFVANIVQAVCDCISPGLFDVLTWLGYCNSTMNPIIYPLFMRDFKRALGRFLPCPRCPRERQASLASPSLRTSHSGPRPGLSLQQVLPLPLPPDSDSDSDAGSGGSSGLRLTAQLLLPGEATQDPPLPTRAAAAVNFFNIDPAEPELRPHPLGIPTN
D(3) dopamine receptor, sequence (P35462 whole entry): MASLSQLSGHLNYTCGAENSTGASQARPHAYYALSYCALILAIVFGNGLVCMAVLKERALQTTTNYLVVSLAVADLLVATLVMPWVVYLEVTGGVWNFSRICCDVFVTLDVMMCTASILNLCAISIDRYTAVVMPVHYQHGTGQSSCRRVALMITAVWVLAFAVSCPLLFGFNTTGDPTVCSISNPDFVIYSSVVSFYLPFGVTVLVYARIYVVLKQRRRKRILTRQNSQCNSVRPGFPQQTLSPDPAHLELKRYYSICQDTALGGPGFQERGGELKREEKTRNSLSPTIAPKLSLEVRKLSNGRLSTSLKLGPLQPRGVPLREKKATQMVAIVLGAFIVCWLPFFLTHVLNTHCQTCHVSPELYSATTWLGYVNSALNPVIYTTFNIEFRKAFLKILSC
5-hydroxytryptamine receptor 1B (Homo sapiens), sequence (P28222 whole entry): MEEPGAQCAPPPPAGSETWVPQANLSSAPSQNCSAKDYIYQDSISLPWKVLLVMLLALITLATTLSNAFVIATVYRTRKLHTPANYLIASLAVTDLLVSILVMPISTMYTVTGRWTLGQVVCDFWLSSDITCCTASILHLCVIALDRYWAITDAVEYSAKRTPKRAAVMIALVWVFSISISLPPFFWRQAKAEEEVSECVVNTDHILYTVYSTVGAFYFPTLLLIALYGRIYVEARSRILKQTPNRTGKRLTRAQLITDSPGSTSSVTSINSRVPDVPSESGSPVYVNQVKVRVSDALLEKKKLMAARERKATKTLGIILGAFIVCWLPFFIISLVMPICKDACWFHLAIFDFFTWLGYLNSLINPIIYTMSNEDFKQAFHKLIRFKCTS
D(2) dopamine receptor, sequence (P14416 whole entry): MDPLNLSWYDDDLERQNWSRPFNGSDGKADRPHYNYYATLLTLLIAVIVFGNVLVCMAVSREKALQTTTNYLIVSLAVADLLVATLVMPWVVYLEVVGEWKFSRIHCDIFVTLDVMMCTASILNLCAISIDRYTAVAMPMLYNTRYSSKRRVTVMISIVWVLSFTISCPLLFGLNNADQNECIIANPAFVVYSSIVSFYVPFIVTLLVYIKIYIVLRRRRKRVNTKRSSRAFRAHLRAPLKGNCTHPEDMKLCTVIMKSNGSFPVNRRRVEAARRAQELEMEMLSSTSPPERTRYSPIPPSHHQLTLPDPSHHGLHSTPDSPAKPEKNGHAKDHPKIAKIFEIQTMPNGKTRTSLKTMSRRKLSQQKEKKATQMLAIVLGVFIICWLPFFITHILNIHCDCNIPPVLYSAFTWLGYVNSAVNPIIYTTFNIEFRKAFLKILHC
5-hydroxytryptamine receptor 1D (Homo sapiens), sequence (P28221 whole entry): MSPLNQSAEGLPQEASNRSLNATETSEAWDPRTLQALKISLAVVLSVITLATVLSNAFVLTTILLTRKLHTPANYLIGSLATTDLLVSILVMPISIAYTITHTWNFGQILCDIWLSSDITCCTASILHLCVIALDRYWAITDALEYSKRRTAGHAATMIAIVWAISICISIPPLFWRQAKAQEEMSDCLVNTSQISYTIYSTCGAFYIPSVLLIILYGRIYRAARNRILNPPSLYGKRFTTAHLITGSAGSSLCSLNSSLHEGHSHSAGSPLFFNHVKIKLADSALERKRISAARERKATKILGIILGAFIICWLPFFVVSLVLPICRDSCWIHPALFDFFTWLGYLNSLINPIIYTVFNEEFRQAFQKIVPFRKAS
5-hydroxytryptamine receptor 7, sequence (P34969 whole entry): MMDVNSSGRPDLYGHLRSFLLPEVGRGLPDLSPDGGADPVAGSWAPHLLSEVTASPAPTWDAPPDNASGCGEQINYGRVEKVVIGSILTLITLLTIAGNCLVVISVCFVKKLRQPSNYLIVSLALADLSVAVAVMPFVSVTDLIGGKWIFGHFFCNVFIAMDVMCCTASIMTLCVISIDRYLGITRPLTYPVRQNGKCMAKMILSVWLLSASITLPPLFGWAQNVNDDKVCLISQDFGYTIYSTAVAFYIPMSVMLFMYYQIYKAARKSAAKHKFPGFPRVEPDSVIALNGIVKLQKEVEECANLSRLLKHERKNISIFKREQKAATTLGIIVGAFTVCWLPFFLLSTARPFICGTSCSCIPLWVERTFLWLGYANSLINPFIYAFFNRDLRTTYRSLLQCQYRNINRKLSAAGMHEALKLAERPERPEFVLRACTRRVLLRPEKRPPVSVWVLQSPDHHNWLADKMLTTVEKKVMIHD
5-hydroxytryptamine receptor 2A, sequence (P28223 whole entry): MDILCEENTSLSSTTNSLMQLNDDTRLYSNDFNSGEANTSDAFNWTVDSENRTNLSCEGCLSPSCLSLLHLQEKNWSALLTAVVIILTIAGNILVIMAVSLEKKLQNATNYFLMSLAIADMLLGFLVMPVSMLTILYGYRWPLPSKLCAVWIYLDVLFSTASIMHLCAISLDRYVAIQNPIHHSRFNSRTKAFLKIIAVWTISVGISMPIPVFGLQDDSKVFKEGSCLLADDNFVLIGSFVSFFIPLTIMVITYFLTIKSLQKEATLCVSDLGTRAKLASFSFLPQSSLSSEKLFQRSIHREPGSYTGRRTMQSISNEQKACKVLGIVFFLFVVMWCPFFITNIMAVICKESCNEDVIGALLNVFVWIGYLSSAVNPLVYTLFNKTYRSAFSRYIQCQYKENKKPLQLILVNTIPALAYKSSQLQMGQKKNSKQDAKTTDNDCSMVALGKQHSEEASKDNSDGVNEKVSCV

For `CN(C)CCn1cc(S(=O)(=O)c2cccc(F)c2)c2cccnc21`, the IC50 (as a rule, the concentration that inhibits the measured activity by half) on D(3) dopamine receptor was > 5 µM; in experiment [1], 4.76 µM; in experiment [4] it was 0.644 µM; at D(4) dopamine receptor, > 5 µM; in experiment [7], 0.351 µM; on D(2) dopamine receptor, > 5 µM. Further, the Emax (commonly the maximal effect, on the per cent scale that the assay sets) in experiment [2] came to 100%. Moreover, the ED50 (usually the midpoint of the dose-response relation) with Rattus norvegicus [3] was 89.5 mg/kg. Moreover, the figures for the inhibition in experiment [5], in experiment [6] and in experiment [8] were 30%, 16% and 22%, respectively. For the same compound, the result in the experiment on Rattus norvegicus [9] was inactive. Also, in the experiment with Rattus norvegicus [10], the result was Active.

On to `NCCn1cc(S(=O)(=O)c2ccccc2)c2cccnc21`, for which the IC50 (at D(3) dopamine receptor; in [1]; in [4]; at D(4) dopamine receptor; in experiment [7]; at D(2) dopamine receptor) was > 5 µM each time. Moreover, the Ratio IC50 in the experiment filed under Homo sapiens [11], in the experiment filed under Homo sapiens [12], in the experiment listed under Homo sapiens [14], in the experiment listed under Homo sapiens [15], in the experiment listed under Homo sapiens [17] and in the experiment listed under Homo sapiens [18] was > 50 each time. Besides, the Ratio IC50 in the experiment listed under Homo sapiens [19], in the experiment filed under Homo sapiens [20] and in the experiment filed under Homo sapiens [21] was > 50 throughout. The EC50 (commonly the midpoint of the concentration-response curve) in [13] worked out at 0.027 µM. Moreover, the Emax in experiment [2] is 100%. For the same compound, in [16], affinity was put at a Ki of 0.0055 µM. The values for the inhibition in [5], in [6] and in experiment [8] were 11%, 16% and 14%, respectively.
